According to ChEMBL document CHEMBL1240409, “Design, synthesis and evaluation of (E)-alpha-benzylthio chalcones as novel inhibitors of BCR-ABL kinase” (Bioorg Med Chem, 2010):

Key:
K562 = test: Growth inhibition of human K562 cells expressing p210Bcr/Abl after 96 hrs by trypan blue exclusion assay; type: functional, cell-based; conditions: K562, 96 h
In short: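 K562 cells were kept in RPMI with 10% FBS and penicillin–streptomycin at 37 °C under 5% CO2. Cells were seeded at 1 × 10^5 cells/mL with a range of compound concentrations, using DMSO as the negative control. After 96 h, viability was counted by Trypan blue exclusion and expressed as percent of DMSO control to derive GI50.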

DU-145 = test: Growth inhibition of human DU145 cells after 96 hrs by trypan blue exclusion assay; type: functional; conditions: DU-145, 96 h

GI50 (K562)	GI50 (DU-145)	Compound
10 µM	10 µM	COc1ccc(/C=C(/SCc2ccc(Cl)cc2)C(=O)c2ccc(C(=O)O)cc2)cc1
1 µM	10 µM	Cc1ccc(CS/C(=C/c2ccc(Br)cc2)C(=O)c2ccc(Cl)cc2)cc1
1 µM	1 µM	COc1cc(/C=C(/Sc2ccc(Br)cc2)C(=O)c2ccc(Br)cc2)ccc1O
1 µM	1 µM	O=C(/C(=C\c1ccc(F)cc1F)Sc1ccc(Br)cc1)c1ccc(Cl)cc1
1 µM	1 µM	COc1ccccc1/C=C(\C(=O)c1ccc(Cl)cc1)S(=O)(=O)c1ccc(C)cc1
25 µM	50 µM	O=C(/C(=C\c1ccc(O)cc1O)SCc1cccc(Cl)c1)c1ccc(Br)cc1
1 µM	1 µM	O=C(/C(=C\c1ccc([N+](=O)[O-])c(O)c1)SCc1ccc(Br)cc1)c1ccc([N+](=O)[O-])c(Cl)c1
15 µM	> 100 µM	Cc1ccc(CS/C(=C/c2ccc(N(C)C)cc2)C(=O)c2ccc(Cl)cc2)cc1
1 µM	1 µM	CCOc1ccc(/C=C(/SCc2ccc(F)cc2)C(=O)c2ccc(Cl)cc2)cc1OC
1 µM	1 µM	O=C(/C(=C\c1ccccc1OCc1ccccc1)SCc1ccc(F)cc1)c1ccc(Cl)cc1
1 µM	1 µM	O=C(/C(=C\c1ccccc1OCc1ccccc1)S(=O)(=O)c1ccc(Br)cc1)c1ccc(Cl)cc1
> 100 µM	> 100 µM	O=C(O)c1ccc(/C=C(/SCc2ccc(Cl)cc2)C(=O)c2ccc(C(=O)O)cc2)cc1
1 µM	20 µM	COc1ccc(/C=C(/Sc2ccc(Br)cc2)C(=O)c2ccc(Br)cc2)c(F)c1
10 µM	10 µM	Cc1ccc(S/C(=C/c2ccc(Oc3ccccc3)cc2)C(=O)c2ccc(Cl)cc2)cc1
50 µM	10 µM	Cc1ccsc1/C=C(/SCc1ccc(Cl)cc1Cl)C(=O)c1ccc(Cl)cc1
1 µM	10 µM	CSc1ccc(/C=C(\C(=O)c2ccc(Cl)cc2)S(=O)(=O)Cc2ccc(Cl)cc2)cc1
1 µM	1 µM	O=C(O)c1ccc(C(=O)/C(=C\c2ccc(Br)c([N+](=O)[O-])c2)SCc2ccccc2Cl)cc1
1 µM	1 µM	O=C(O)c1ccc(C(=O)/C(=C\c2ccc(N3CCN(Cc4ccccc4)CC3)c([N+](=O)[O-])c2)SCc2ccc(F)cc2)cc1
50 µM	> 100 µM	O=C(/C(=C\c1ccc(O)c([N+](=O)[O-])c1)SCc1ccc(Br)cc1)c1ccc(O)cc1O
> 100 µM	> 100 µM	CN(C)c1ccc(/C=C(/Sc2ccc(Br)cc2)C(=O)c2ccc(Cl)cc2)cc1
10 µM	10 µM	Nc1ccc(/C=C(/SCc2ccc(F)cc2)C(=O)c2ccc(C(=O)O)cc2)cc1[N+](=O)[O-]
25 µM	25 µM	O=C(/C(=C\c1ccc(F)cc1F)S(=O)(=O)c1ccc(Cl)cc1)c1ccc(Br)cc1
> 50 µM	> 50 µM	O=C(C(=Cc1ccc(Br)cc1)S(=O)(=O)Cc1ccc(I)cc1)c1ccc(Br)cc1
25 µM	25 µM	O=C(/C(=C\c1c(O)cc(O)cc1O)SCc1ccc(Cl)c(Cl)c1)c1ccc(Cl)cc1
1 µM	10 µM	O=C(/C(=C\c1c[nH]c2ccc(Br)cc12)SCc1ccc(Cl)cc1Cl)c1ccc(Cl)cc1

GI50 (K562)	GI50 (DU-145)	Compound
8 µM	1 µM	O=C(/C(=C\c1ccc(Br)cc1)Sc1ccccc1Br)c1ccc(Br)cc1
> 100 µM	> 100 µM	Cc1ccc(/C=C(/SCc2ccc(F)cc2)C(=O)c2ccc(Cl)cc2)s1
1 µM	1 µM	O=C(/C(=C\c1ccc(Cl)cc1)Sc1ccc(Cl)cc1)c1ccc(Cl)cc1
> 100 µM	> 100 µM	Cc1ccc(CS(=O)(=O)/C(=C/c2c(O)cc(O)cc2O)C(=O)c2ccc(Cl)cc2)cc1
50 µM	25 µM	Cc1ccc(S(=O)(=O)/C(=C/c2ccc(C)s2)C(=O)c2ccc(Br)cc2)cc1
10 µM	10 µM	O=C(/C(=C\c1ccc(O)c([N+](=O)[O-])c1)SCc1ccccc1Cl)c1ccc(Cl)cc1
1 µM	10 µM	Cc1ccc(CS/C(=C/c2ccccc2F)C(=O)c2ccc(Br)cc2)cc1
1 µM	10 µM	O=C(/C(=C\c1ccc(O)cc1)SCc1ccc(Cl)cc1)c1ccc(Cl)cc1
1 µM	50 µM	CN(C)c1ccc(/C=C(/SCc2ccc(F)cc2)C(=O)c2ccc(Cl)cc2)cc1
1 µM	1 µM	COc1ccc(C(=O)C(=Cc2ccc(Br)cc2)S(=O)(=O)Cc2ccc(Br)cc2)cc1
1 µM	1 µM	Cc1ccc(/C=C(\C(=O)c2ccc(Cl)cc2)S(=O)(=O)Cc2ccc(Cl)cc2)s1
10 µM	25 µM	COc1ccc(/C=C(\C(=O)c2ccc(Br)cc2)S(=O)(=O)Cc2ccc(Cl)cc2)cc1
25 µM	25 µM	Cc1ccc(CS(=O)(=O)/C(=C/c2ccc(C)s2)C(=O)c2ccc(Cl)cc2)cc1
25 µM	25 µM	O=C(/C(=C\c1cc(Br)c(O)c(Br)c1)S(=O)(=O)Cc1ccc(Br)cc1)c1ccc(Br)cc1
10 µM	10 µM	COc1cc(OC)c(/C=C(\C(=O)c2ccc([N+](=O)[O-])cc2)S(=O)(=O)Cc2ccc(Cl)cc2)c(OC)c1
1 µM	10 µM	Cc1ccc(CS/C(=C/c2ccc(O)cc2)C(=O)c2ccc(Cl)cc2)cc1
25 µM	25 µM	O=C(/C(=C\c1ccc(OC(F)(F)F)cc1)S(=O)(=O)c1ccc(Br)cc1)c1ccc(Br)cc1
> 100 µM	> 100 µM	CN(C)c1ccc(/C=C(/Sc2ccccc2Br)C(=O)c2ccc(Br)cc2)cc1
1 µM	1 µM	O=C(O)c1ccc(C(=O)/C(=C\c2ccc(Br)cc2)SCc2ccc(Br)cc2)cc1
1 µM	10 µM	O=C(C(=Cc1ccc(Br)cc1)SCc1ccccc1Cl)c1ccc(Cl)cc1
1 µM	10 µM	O=C(/C(=C\c1ccc([N+](=O)[O-])c(O)c1)SCc1ccc(Br)cc1)c1ccc(Br)cc1
25 µM	> 100 µM	COc1cc(OC)c(/C=C(/Sc2ccc(C)cc2)C(=O)c2ccc(Cl)cc2)c(OC)c1
10 µM	10 µM	Cc1ccc(S/C(=C/c2c[nH]c3ccccc23)C(=O)c2ccc(Br)cc2)cc1
1 µM	10 µM	COc1cc(/C=C(/Sc2ccc(Br)cc2)C(=O)c2ccc(Br)cc2)ccc1F
1 µM	1 µM	O=C(/C(=C/c1ccc(Cl)cc1)Cc1ccc(Cl)c(Cl)c1)c1ccc(Cl)cc1Cl

GI50 (K562)	GI50 (DU-145)	Compound
1 µM	10 µM	COc1ccccc1/C=C(/SCc1ccccc1F)C(=O)c1ccc(Cl)cc1
1 µM	1 µM	CCOc1ccc(/C=C(\C(=O)c2ccc(Cl)cc2)S(=O)(=O)c2ccc(C)cc2)cc1OC
25 µM	25 µM	Cc1ccc(/C=C(/SCc2ccc(Cl)cc2)C(=O)c2ccc([N+](=O)[O-])cc2)s1
50 µM	50 µM	Cc1ccc(S/C(=C/c2sccc2C)C(=O)c2ccc(Cl)cc2)cc1
10 µM	10 µM	O=C(/C(=C\c1ccc(O)c([N+](=O)[O-])c1)S(=O)(=O)Cc1ccccc1Cl)c1ccc(Cl)cc1
50 µM	50 µM	CN(C)c1ccc(/C=C(/SCc2ccc(Br)cc2)C(=O)c2ccc(C(=O)O)cc2)cc1
1 µM	1 µM	O=C(/C(=C\c1ccc([N+](=O)[O-])c(O)c1)SCc1ccc(Br)cc1)c1ccc(C(F)(F)F)cc1
1 µM	12 µM	O=C(/C(=C\c1ccc(Cl)cc1)SCc1ccccc1Cl)c1ccc(Cl)cc1
10 µM	25 µM	CC(=O)Oc1ccc(/C=C(\C(=O)c2ccc(Cl)cc2)S(=O)(=O)c2ccc(C)cc2)cc1
25 µM	50 µM	O=C(/C(=C\c1ccc(F)cc1Cl)S(=O)(=O)c1ccc(Br)cc1)c1ccc(Br)cc1
50 µM	50 µM	Cc1ccc(S/C(=C/c2ccc(Cl)c(Cl)c2)C(=O)c2ccc(Br)cc2)cc1
50 µM	50 µM	O=C(/C(=C\c1ccc(Cl)cc1)S(=O)(=O)c1ccc(Br)cc1)c1ccc(Br)cc1
10 µM	10 µM	Cc1ccc(S/C(=C/c2ccc(Cl)cc2Cl)C(=O)c2ccc(Cl)cc2)cc1
1 µM	1 µM	Cc1ccc(/C=C(\C(=O)c2ccc(Br)cc2)S(=O)(=O)Cc2ccc(F)cc2)s1
1 µM	50 µM	CCOc1ccc(/C=C(/SCc2ccc(F)cc2)C(=O)c2ccc(Br)cc2)cc1OC
10 µM	25 µM	O=C(/C(=C\c1ccc(O)cc1)SCc1ccc(F)cc1)c1ccc(Cl)cc1
50 µM	50 µM	O=C(/C(=C\c1ccc(Br)c(O)c1)S(=O)(=O)c1ccc(Br)cc1)c1ccc(Br)cc1
1 µM	1 µM	Cc1ccc(S(=O)(=O)/C(=C/c2cc(C)ccc2C)C(=O)c2ccc(Cl)cc2)cc1
10 µM	4 µM	O=C(/C(=C\c1ccc(F)cc1)S(=O)(=O)c1ccc(Br)cc1)c1ccc(Br)cc1
1 µM	10 µM	O=C(/C(=C\c1cccc(Cl)c1Cl)SCc1ccc(Cl)cc1)c1ccc(Cl)cc1
10 µM	10 µM	COc1ccc(C(=O)/C(=C\c2ccc(O)c([N+](=O)[O-])c2)SCc2ccc(Br)cc2)cc1
1 µM	10 µM	O=C(/C(=C\c1ccc(Cl)cc1)SCc1ccc(Cl)cc1)c1ccc(Br)cc1
1 µM	7.5 µM	O=C(/C(=C\c1ccc(F)cc1F)S(=O)(=O)c1ccc(Br)cc1)c1ccc(Br)cc1
25 µM	50 µM	Cc1ccc(S/C(=C/c2ccc(-c3ccccc3)cc2)C(=O)c2ccc(Br)cc2)cc1
1 µM	1 µM	O=C(/C(=C\c1c[nH]c2ccccc12)SCc1ccc(F)cc1)c1ccc(Cl)cc1
